From ChEMBL document CHEMBL4513216, “Probing the Open Global Health Chemical Diversity Library for Multistage-Active Starting Points for Next-Generation Antimalarials” (ACS Infect Dis, 2020) come the findings set out here.

This data set in a line: Toxicity liver stage against HepG2, at 10uM. The format is cell-based. Also on record: test concentration 10 uM, cell line HepG2-A16-CD81EGFP. Conditions: human, HepG2-A16-CD81EGFP cells; read-out: INHIBITION
An outline of the steps: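 Uninfected HepG2-A16-CD81EGFP cells, 3 × 10^3 per well, 1536-well, plated on prespotted compound at 10 μM final, parasite-free screening media added to match infected plates; puromycin 10 μM positive, DMSO 0.5% negative; run in parallel with 48 h PbLuc assay at 37 °C, 5% CO2; viability by CellTiter-Glo luminescence, normalized to controls.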
For the molecule `COCC(=O)N[C@H]1C[C@@H](Cc2cc(CN3CCCCC3)on2)C1(C)C`, the cytotoxicity at 10 µM is -8.12%.

For the molecule `CCOc1cc(N2CCN(C(=O)c3ccc(OC)cc3)CC2)nc(C)n1`, the cytotoxicity at 10 µM is -10.2%.

Turning to `CCn1c2c(ccc1=O)CC(N)CC2` (stereo unspecified), the cytotoxicity at 10 µM was -1.72%.

Consider `O=C(NCC1CC1)C1CCC2(CCNCC2)C1` (stereo unspecified), for which the cytotoxicity at 10 µM turned out to be 1.91%.

As to `CC[C@@H]1N(CC2CCC2)CCC[C@]12CCC(=O)N2Cc1ccncc1`, the cytotoxicity at 10 µM worked out at 7.12%.

In the case of `CCN1CCC2(CC1)CN(CCO)c1ccccc12`, the cytotoxicity at 10 µM is -0.173%.

Consider `CO[C@@H]1CCN(c2ncccn2)[C@H]1Cc1ccccc1`, for which the cytotoxicity at 10 µM is -0.651%.

Regarding `O=C1CC(c2ccsc2)c2sc(C(=O)O)c(-c3ccc(F)cc3)c2N1` (stereo unspecified), the cytotoxicity at 10 µM turned out to be 4.4%.

On to `COc1ccc(-n2ncc(C(=O)NCC3COC(C)(C)O3)c2N)cc1` (stereo unspecified), for which the cytotoxicity at 10 µM was determined as 3.97%.

As for `CC(=O)N1CCN(C(=O)C2CCN(c3cccnn3)C2)CC1` (stereo unspecified), the cytotoxicity at 10 µM was -17.6%.

As to `CCC(CC)C(=O)N1CCN(Cc2cc(-c3ccncc3)nn2C)CC1`, the cytotoxicity at 10 µM was -27.9%.

On to `COc1cccc(C(C)N2CCN(S(=O)(=O)CCCF)CC2)c1` (stereo unspecified), for which the cytotoxicity at 10 µM was found to be 2.5%.

On to `CC(C)CNC(=O)Nc1cccc(OCC#N)c1`, for which the cytotoxicity at 10 µM is -0.353%.

As for `CN(CC(=O)Nc1nc2c(s1)CCC2)C(=O)c1cccs1`, the cytotoxicity at 10 µM is -10.3%.

Turning to `CCn1nc(C)c(CNC(=O)NCC(C)(O)c2ccc(C)o2)c1C` (stereo unspecified), the cytotoxicity at 10 µM was determined as 10.5%.

For `COc1c(C)cnc(CNC(=O)c2cnc3onc(C)c3c2)c1C`, the cytotoxicity at 10 µM is 26.3%.

As for `c1ccc(NCc2cccc(OCCN3CCOCC3)c2)nc1`, the cytotoxicity at 10 µM worked out at 0.174%.

For `O=C(NCc1ccccc1CN1CCCC1=O)Nc1nncs1`, the cytotoxicity at 10 µM was -2.82%.

In the case of `CCc1noc(C)c1C(=O)Nc1cnn(CC(=O)NC2CCCC2)c1`, the cytotoxicity at 10 µM was -3.08%.

`O=C(NCc1cccc(F)c1)NC1CCCN(c2ncccn2)C1` (stereo unspecified): the cytotoxicity at 10 µM was -0.7%.

As for `Cc1cc(N2CCOCC2)ccc1NC(C)c1nc(C(C)C)no1` (stereo unspecified), the cytotoxicity at 10 µM was -12.3%.

Turning to `CC(C)c1nc2c(n1C)CCN(CCS(=O)(=O)c1ccccc1)C2`, the cytotoxicity at 10 µM was found to be 5.11%.

As to `Cc1cc(NCC(=O)NCC(F)(F)F)nc(-c2ccncc2)n1`, the cytotoxicity at 10 µM is 6.45%.

In the case of `Cc1c(Cl)cccc1S(=O)(=O)NCc1cnc(N(C)C)n1C`, the cytotoxicity at 10 µM is -6.31%.

Regarding `NC(=O)CN(Cc1ccc(Br)cc1)C(=O)c1cccnc1`, the cytotoxicity at 10 µM was 9.49%.

On to `Cc1cccc(NC(=O)N(CCC(F)(F)F)C[C@H](O)CO)c1`, for which the cytotoxicity at 10 µM is 4.3%.

As to `COc1ccccc1CN(Cc1nc(CC(C)C)no1)C1CC1`, the cytotoxicity at 10 µM was found to be 4.93%.

On to `Cc1ccc(C(=O)NCCS(C)(=O)=O)c(=O)[nH]1`, for which the cytotoxicity at 10 µM is -9.32%.

As to `CC(=O)Nc1c(C)cnn1Cc1cc(F)ccc1F`, the cytotoxicity at 10 µM amounted to 25.3%.

For the molecule `O=C(NCc1ccccc1CN1CCC(O)CC1)Nc1ccncc1`, the cytotoxicity at 10 µM was -13.1%.

On to `Cc1cc(CN(C)C(=O)C2CCCN(C(=O)c3cccs3)C2)no1` (stereo unspecified), for which the cytotoxicity at 10 µM was -17%.

Take `COCCN1C(=O)CC(N2CCN(c3ccc(OC)cc3)CC2)C1=O` (stereo unspecified): the cytotoxicity at 10 µM is -12.6%.

As to `O=C(O)c1cc(-c2cncnc2)cc(S(=O)(=O)N2CCCCCC2)c1`, the cytotoxicity at 10 µM came out at 5.38%.

As for `CCC(=O)N1CCCC(c2nc(-c3cccnn3)no2)C1` (stereo unspecified), the cytotoxicity at 10 µM is -6.45%.

In the case of `CN(C)S(=O)(=O)NCc1cccnc1Oc1ccc(F)c(F)c1`, the cytotoxicity at 10 µM came to 3.05%.

For the molecule `CCn1c(CN(C)C)nnc1C1CCN(Cc2ccc(Cl)cc2F)CC1`, the cytotoxicity at 10 µM was -2.53%.

As for `Cc1ccc(N2CCC(C(=O)O)(n3ccc(C(C)C)n3)CC2)nn1`, the cytotoxicity at 10 µM was -3.64%.

In the case of `COc1ccnc(N2CCC3(CC2)[C@H](O)C[C@@H]3OCCN(C)C)n1`, the cytotoxicity at 10 µM was 1.03%.

Consider `Cc1c(NC(=O)N(C)CCCc2cnn(C)c2)cnn1C`, for which the cytotoxicity at 10 µM is -1.23%.

As to `NC(=O)N1CCCC(c2nc(-c3cccnn3)no2)C1` (stereo unspecified), the cytotoxicity at 10 µM was -1.31%.

For the molecule `CCC[C@H]1CN(C(=O)CCn2ccccc2=O)C[C@@H]1NS(C)(=O)=O`, the cytotoxicity at 10 µM was found to be 5.35%.

With `CC(C)S(=O)(=O)N1CCCC(c2cccc(C(=O)O)c2)C1` (stereo unspecified), the cytotoxicity at 10 µM was -2.18%.

As to `Cc1ccc(C2(CN(C)Cc3snnc3C)CCNCC2)nc1`, the cytotoxicity at 10 µM was -0.355%.

For `Cc1nc(-c2c(-c3ccccc3)ncn2[C@H]2C[C@@H](C(=O)O)N(C)C2)co1`, the cytotoxicity at 10 µM turned out to be 0.024%.

For `CNCCN1C(=O)CC[C@H]2CN(c3ncc(F)cn3)CC[C@H]21`, the cytotoxicity at 10 µM was found to be 1.68%.

Take `O=C(O)c1cc2n(n1)CCCN(C(=O)CCc1c[nH]c3ccccc13)C2`: the cytotoxicity at 10 µM was 3.77%.

For the molecule `COCCN1CCCC2(CCN(c3cc(C)c(C#N)c(C)n3)C2)C1=O` (stereo unspecified), the cytotoxicity at 10 µM is 2.7%.

For `CCCn1cc(-c2cc(C(=O)N(C)C)c3cccc(C)c3n2)cn1`, the cytotoxicity at 10 µM stood at 5.11%.

For the molecule `CN(Cc1cnc(N)nc1)CC1CCCN(CCc2ccc(Cl)cc2)C1` (stereo unspecified), the cytotoxicity at 10 µM is -0.849%.

With `Cc1cc(C)c2nc(CN[C@H]3CCCNC3)cc(O)c2c1`, the cytotoxicity at 10 µM turned out to be 4.09%.

`CCS(=O)(=O)N1CCN(c2cc(-n3cnc(C)c3C)nc(C)n2)CC1`: the cytotoxicity at 10 µM worked out at 0.599%.

In the case of `Cc1nc(N2CCCCC2)ncc1C(=O)N1CC(C)(C)[C@@](C)(O)C1`, the cytotoxicity at 10 µM was 1.41%.

Turning to `COc1cccc(CN2CCC(c3nccn3C(C)C)CC2)c1`, the cytotoxicity at 10 µM was -8.37%.

Take `Cc1cc(C)c(C(=O)N2CCOCC2c2c(C)n[nH]c2C)o1` (stereo unspecified): the cytotoxicity at 10 µM is -4.01%.

For `O=C(NCC1CCOC1)Nc1ccc(Oc2cccc(F)c2)nc1` (stereo unspecified), the cytotoxicity at 10 µM was -5.01%.

As to `Cc1ccc(-c2cc(C(=O)NCCN3CCCS3(=O)=O)[nH]n2)cc1`, the cytotoxicity at 10 µM is -7.57%.

With `O=S(=O)(CCN1CCCCC1Cn1cncn1)c1ccccc1` (stereo unspecified), the cytotoxicity at 10 µM came to 10.4%.

For the molecule `CCc1n[nH]c(C2CN(C(=O)c3cnn(CC)c3)CCO2)n1` (stereo unspecified), the cytotoxicity at 10 µM is -2.87%.

Turning to `Cc1nc(CN(C)C2CCN(CCc3ccc4c(c3)CCO4)C2)no1` (stereo unspecified), the cytotoxicity at 10 µM is -12%.

For the molecule `CN(Cc1coc(-c2ccccc2)n1)CC1CCCN1c1cccnn1` (stereo unspecified), the cytotoxicity at 10 µM is -10.4%.

For `CCc1nc(CN2CCCN(C(=O)c3occc3C)CC2)cs1`, the cytotoxicity at 10 µM is -21.9%.

For `O=C(NCCn1nc2ccccn2c1=O)c1cc(-c2ccccc2)[nH]n1`, the cytotoxicity at 10 µM was -28.5%.

With `Cc1cn2nc(N3CCCC3Cn3cncn3)sc2n1` (stereo unspecified), the cytotoxicity at 10 µM was -18.3%.

Turning to `O=C(CCSc1ccccc1)NS(=O)(=O)c1ccc2c(c1)OCCO2`, the cytotoxicity at 10 µM is -5.69%.

`COc1ccc(OCCN(C)C(=O)NC(C)c2nncn2C)cc1` (stereo unspecified): the cytotoxicity at 10 µM came out at 1.08%.

As for `Cn1cncc1C(=O)N1CCOC2(COCCN(CC3CC3)C2)C1` (stereo unspecified), the cytotoxicity at 10 µM turned out to be 9.17%.

Take `CCN1CC2(CC1=O)CN(Cc1ccccn1)CCN(C(C)=O)C2` (stereo unspecified): the cytotoxicity at 10 µM was -1.07%.

For the molecule `COCC1CN(Cc2ccc(C)o2)Cc2nnn(CC3CC3)c21` (stereo unspecified), the cytotoxicity at 10 µM is -9.96%.

Turning to `O=C(NCC1CC1)c1n[nH]c2c1CNCC2`, the cytotoxicity at 10 µM amounted to 4.14%.

In the case of `CNC(=O)[C@@H](C1CCCCC1)N1CCC[C@H]1C(=O)N(C)CCN(C)C`, the cytotoxicity at 10 µM is -0.39%.

For `Cc1ccc(CN2CC[C@@H](NS(C)(=O)=O)[C@@H]2Cc2ccncc2)o1`, the cytotoxicity at 10 µM is -3.18%.
